Laboratory results from ChEMBL document CHEMBL3124940, “Design, synthesis and biological evaluation of D-ring opened galantamine analogs as multifunctional anti-Alzheimer agents” (Eur J Med Chem, 2014).
Activity calls are given as the source filed them. The rule behind the calls is not given here.

Key:
[1] = system: Rattus norvegicus; assay: Antialzheimer activity in Wistar rat scopolamine-induced cognition impairment model assessed as decrease in amount of errors plus baits not found during exploration at 1 umol/100 g body weight, ip treated for 5 mins prior to scopolamine-challenge measured after 20 to 120 mins by eight-arm radial maze test; assay type: functional, organism-based
Summary of the method: (§1)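 Female 60-day-old Wistar rats (Han:Wist) trained in an eight-arm radial maze to error-free trials under 60 s on three consecutive days; each animal served as its own control. Test agent given i.p. in saline 5 min before scopolamine (0.05 mg/100 g b. wt., i.p. in saline). Errors plus baits not found after 10 min, and total searching time, recorded before and 20, 60, 120 min after scopolamine; n = 14, mean ± SEM.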

[2] = target: Acetylcholinesterase (Electrophorus electricus, UniProt O42275); assay: Inhibition of electric eel AChE using acetylthiocholine iodide as substrate preincubated for 5 mins followed by substrate addition measured after 5 mins by Ellman's method
[3] = target: Cholinesterase (Equus caballus, UniProt P81908); assay: Inhibition of equine serum BChE using butyrylthiocholine iodide as substrate preincubated for 5 mins followed by substrate addition measured after 5 mins by Ellman's method
Summary of the method: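 Ellman's method with equine serum BChE and butyrylthiocholine iodide; DTNB read-out at 412 nm, 25 °C. Phosphate buffer pH 8.0. At least five concentrations (normally 10^-4 to 10^-9 M), each in triplicate, to build the inhibition curve. Data are means of at least three determinations.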

[4] = Selectivity ratio of IC50 for electric eel AChE to IC50 for equine serum BChE
Summary of the method: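 AChE is electric eel Type VI-S with acetylthiocholine; BChE is equine serum with butyrylthiocholine. At least five concentrations, each in triplicate. Ratio = IC50(AChE)/IC50(BChE).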

[5] = Induction of nitric oxide release in PBS at 100 uM at pH 7.4 after 24 hrs by Griess method relative to control; assay type: physicochemical; settings: buffer, pH 7.4, 24 h
Summary of the method: (§2)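 Test compound at 100 µM in phosphate buffer pH 7.4, alone or with 90 µL rat serum added, incubated 37 °C for 24 h. Griess reagent added, then 30 min at 37 °C with gentle shaking; absorbance read at 540 nm and blank-corrected. Nitrite quantified against an NaNO2 calibration curve and expressed as % of a theoretical 1 mol NO per mol nitrate; n = 3.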

[6] = Induction of nitric oxide release in PBS at 100 uM at pH 7.4 after 24 hrs by Griess method in presence of rat serum; assay type: physicochemical; settings: pH 7.4, 24 h; summary of the method: as §2
[7] = system: Rattus norvegicus; assay: Toxicity in Wistar rat assessed as change in movement at 1 umol/100 g body weight, ip; assay type: organism-based; settings: in vivo
[8] = system: Rattus norvegicus; assay: Antialzheimer activity in Wistar rat scopolamine-induced cognition impairment model assessed as total exploration time at 1 umol/100 g body weight, ip treated for 5 mins prior to scopolamine-challenge by eight-arm radial maze test relative to control; assay type: functional; summary of the method: as §1
[9] = system: Rattus norvegicus; assay: Toxicity in Wistar rat scopolamine-induced cognition impairment model assessed as change in movement at 1 umol/100 g body weight, ip; assay type: organism-based; settings: in vivo
Summary of the method: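 60-day-old female Wistar rats were trained in an eight-arm radial maze to no errors in under 60 s on 3 consecutive days; each rat served as its own control. Compound in saline was given i.p., then scopolamine (0.05 mg/100 g, saline, i.p.) 5 min later. Errors plus baits not found after 10 min and total searching time were recorded before and 20, 60 and 120 min after scopolamine; n = 14, mean ± SEM.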

Sequence of Cholinesterase (P81908 whole entry): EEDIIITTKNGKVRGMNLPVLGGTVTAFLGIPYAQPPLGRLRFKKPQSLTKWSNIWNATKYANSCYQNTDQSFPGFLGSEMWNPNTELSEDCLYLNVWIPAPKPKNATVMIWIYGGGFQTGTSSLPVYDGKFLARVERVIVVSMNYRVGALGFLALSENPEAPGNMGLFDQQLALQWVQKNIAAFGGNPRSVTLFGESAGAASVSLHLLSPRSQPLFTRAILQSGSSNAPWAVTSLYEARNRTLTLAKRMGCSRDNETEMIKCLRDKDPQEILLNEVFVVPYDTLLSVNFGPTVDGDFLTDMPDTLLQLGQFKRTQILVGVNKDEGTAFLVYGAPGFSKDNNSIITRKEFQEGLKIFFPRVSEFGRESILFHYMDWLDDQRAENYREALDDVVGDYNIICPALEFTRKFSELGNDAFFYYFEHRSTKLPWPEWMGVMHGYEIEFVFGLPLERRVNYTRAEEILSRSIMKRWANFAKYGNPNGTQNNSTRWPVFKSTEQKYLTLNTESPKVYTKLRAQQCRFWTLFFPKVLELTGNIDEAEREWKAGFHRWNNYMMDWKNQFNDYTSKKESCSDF
Sequence of Acetylcholinesterase (O42275 whole entry): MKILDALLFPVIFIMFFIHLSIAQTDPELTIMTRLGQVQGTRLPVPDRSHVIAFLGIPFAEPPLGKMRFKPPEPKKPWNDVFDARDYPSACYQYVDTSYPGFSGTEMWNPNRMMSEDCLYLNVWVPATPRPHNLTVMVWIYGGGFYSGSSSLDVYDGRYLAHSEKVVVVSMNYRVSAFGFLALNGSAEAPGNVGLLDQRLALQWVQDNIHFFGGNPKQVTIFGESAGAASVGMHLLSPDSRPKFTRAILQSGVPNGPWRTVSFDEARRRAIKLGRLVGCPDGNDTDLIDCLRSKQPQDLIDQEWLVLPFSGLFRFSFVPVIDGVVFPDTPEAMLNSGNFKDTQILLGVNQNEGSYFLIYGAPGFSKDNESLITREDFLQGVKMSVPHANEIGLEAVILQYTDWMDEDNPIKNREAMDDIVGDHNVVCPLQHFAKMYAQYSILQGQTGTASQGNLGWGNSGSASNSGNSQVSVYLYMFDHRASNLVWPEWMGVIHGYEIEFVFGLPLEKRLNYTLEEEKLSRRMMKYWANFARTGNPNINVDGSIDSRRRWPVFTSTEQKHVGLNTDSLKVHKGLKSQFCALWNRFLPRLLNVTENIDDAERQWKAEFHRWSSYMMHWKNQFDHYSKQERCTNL

Structure (SMILES)	Activity [1]	IC50 [2]	IC50 [3]	Ratio IC50 [4]	Activity [5]	Activity [6]	Activity [7]	Time [8]	Activity [9]
COc1ccc2c(c1)[nH]c1cccc(CN(C(=O)CCO[N+](=O)[O-])C(C)C)c12	Active	2.21 µM	2.5 µM	0.88	4.8%	Active	Non-toxic	107 s	Non-toxic
COc1ccc2c(c1)[nH]c1cccc(CNCc3ccccc3)c12		> 50 µM	29.9 µM						
CC(C)NCc1cccc2[nH]c3cc(O)ccc3c12		43.5 µM	17.3 µM	3.54					
COc1ccc2c(c1)oc1cccc(CNCc3ccccc3)c12		> 50 µM	18.1 µM						
CCN(CC)Cc1cccc2oc3cc(OC)ccc3c12		39.1 µM	27.4 µM	1.43					
COc1ccc2c(c1)oc1cccc(CNC(C)C)c12		11.6 µM	13.5 µM	0.86					
CCN(C)Cc1cccc2oc3cc(OC)ccc3c12		> 50 µM							
